# Measurements: ChEMBL document CHEMBL3227935, “Mapping the dopamine receptor. 2. Features derived from modifications in the rings A/B region of the neuroleptic butaclamol” (J Med Chem, 1979)
# The source made the active and inactive calls. The rule behind the calls is not given here.
# Key:
# [1] = test system: Rattus norvegicus; experiment: Neuroleptic activity in ip dosed Sprague-Dawley rat assessed as inhibition of d-amphetamine sulfate-induced stereotyped behavior measured every 15 mins for 4 hrs; type: functional; conditions: read-out: MED
# How it was run: (§1)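 Male rats (160-180 g), groups of four or more, given d-amphetamine 10 mg/kg ip, then graded ip doses of compound or vehicle 15 min later (highest 20 mg/kg). Behavior scored every 15 min over 4 h: 0 normal, 1 excited, 2 stereotyped. MED is the lowest dose antagonizing all amphetamine effects for the whole period.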
# [2] = test system: Rattus norvegicus; experiment: Neuroleptic activity in ip dosed Sprague-Dawley rat assessed as protection against epinephrin bitartrate-induced mortality measured over 24 hrs; type: functional
# How it was run: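 Groups of six or more male Sprague–Dawley rats (220–250 g) received graded ip doses. Epinephrine bitartrate, 0.25 mg/kg iv, lethal to untreated rats, was injected 1 h later. Deaths were counted over 24 h. Protective ED50 (mg/kg, ip) is the dose that saved 50% of rats, calculated by Litchfield–Wilcoxon.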
# [3] = Dissociation constant, pKa of the compound; type: physicochemical
# [4] = test system: Rattus norvegicus; experiment: Neuroleptic activity in ip dosed Sprague-Dawley rat assessed as failure in active avoidance response measured within 30 mins; type: functional; conditions: 0.5 h
# How it was run: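 Male rats (250-400 g) trained in a three-chamber discrimination box to move to a lighted exit within 10 s or receive shock. Before dosing, a two-trial control session in groups of six or more. Graded ip doses, then ten trials 30 min later. Mean failures to leave before shock are taken as percent of trials. ED50 gives 50% failure, by Litchfield-Wilcoxon.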
# [5] = test system: Rattus norvegicus; experiment: Induction of catalepsy in Sprague-Dawley rat at 5 mg/kg, ip measured after 1 to 24 hrs relative to control; type: organism-based; design: dose 5 mg/kg, route intraperitoneal; conditions: in vivo
# How it was run: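 Male rats (160-180 g), groups of six, given 5 mg/kg ip. Catalepsy scored at 1, 2, 4, 6 and 24 h using stages III and IV of Wirth et al. The highest mean cataleptic score is expressed as percent of the maximum attainable score.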
# [6] = species: Mus musculus; experiment: Induction of taming effect in Swiss albino mouse assessed as reduction of isolation-induced fighting behavior measured after 0.5 to 3 hrs; type: functional
# How it was run: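 Male albino mice (14-16 g) isolated 4-5 weeks, then paired in one cage for 5 min. A morning control session confirmed maximal fighting in both members of each pair. Compounds given ip, with retesting at 30 min and 3 h. All-or-none read-out: effective if no fighting occurred in the 5-min observation. ED50 (mg/kg, ip) is the dose abolishing fighting in 50% of pairs, by Litchfield-Wilcoxon.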
# [7] = test system: Rattus norvegicus; experiment: Neuroleptic activity in Sprague-Dawley rat assessed as inhibition of d-amphetamine sulfate-induced stereotyped behavior at 20 mg/kg, ip measured every 15 mins for 4 hrs; type: functional, organism-based; design: dose 20 mg/kg; how it was run: as §1
SMILES,minimal effective dose [1] [mg/kg],ED50 [2] [mg/kg],pKa [3],ED50 [4] [mg/kg],%max [5] [%],ED50 [6] [mg/kg],inhibition [7]
CC(C)(C)[C@@]1(O)CCN2C[C@@H]3c4ccccc4CCc4cccc(c43)[C@H]2C1,0.62,15,5.9,0.64,60,1.9,
CC(C)(C)C1(O)CCN2C[C@H]3Cc4ccccc4Cc4cccc(c43)C2C1 (stereo not given in full),,,,,,,inactive
CC(C)(C)C1(O)CCN2C[C@H]3Cc4ccccc4Cc4cccc(c43)[C@@H]2C1 (relative stereo),0.62,10,,1,45,2,
CC(C)(C)C1(O)CCN2C[C@H]3CCc4ccccc4-c4cccc(c43)[C@@H]2C1 (relative stereo),,,,,,,inactive
CC(C)(C)C1(O)CCN2C[C@H]3CCc4ccccc4-c4cccc(c43)[C@H]2C1 (relative stereo),,,,,,,inactive
CC(C)(C)C1(O)CCN2C[C@H]3Cc4ccccc4Cc4cccc(c43)[C@H]2C1 (relative stereo),,,,,,,inactive
